Reference: ChEMBL document CHEMBL1687886, “N-cyclic bay-substituted perylene G-quadruplex ligands have selective antiproliferative effects on cancer cells and induce telomere damage” (J Med Chem, 2011)
The source made the active and inactive calls. No cut-off for these calls is given here.

Tests used:
Nucleic Acid [1] = assay: Binding affinity to human 21-TT G-quadruplex DNA structure assessed as second step association constant by electrospray ionization mass spectrometry; type: nucleic-acid assay
Summary of the method: (§1)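 ESI-MS in 150 mM ammonium acetate; DNA 5 μM final (per duplex or quadruplex unit); ligand at drug/DNA ratios 0.5 to 4. Methanol (15%) added just before injection, after binding equilibrium. K1 and K2 for 1:1 and 2:1 complexes, and % bound DNA, taken from relative peak intensities assuming equal response factors. At least three repeats.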

Nucleic Acid [2] = assay: Binding affinity to human DK66 duplex DNA structure assessed as second step association constant by electrospray ionization mass spectrometry; type: nucleic-acid assay; summary of the method: as §1
Nucleic Acid [3] = assay: Stabilization of 21-mer human F21T G4-telomeric quadruplex assessed as change in melting temperature at 1 uM by FRET assay; type: nucleic-acid assay
Nucleic Acid [4] = assay: Stabilization of human duplex DNA T-loop assessed as change in melting temperature at 1 uM by FRET assay; type: nucleic-acid assay
Nucleic Acid [5] = assay: Binding affinity to human 21-TT G-quadruplex DNA structure at 1:5 DNA to calf thymus DNA ratio by competitive inhibition assay; type: nucleic-acid assay; parameters: concentration or dose not given beside the values
Summary of the method: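 ESI-MS competition: quadruplex DNA and ligand each 5 μM final, plus calf thymus DNA at duplex/quadruplex ratios 1 and 5 (by phosphate concentration), in ammonium acetate. Percentage bound quadruplex and normalized bound quadruplex (N%) measured by mass spectrometry. SD over at least three independent experiments.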

BJ [6] = assay: Induction of DNA damage response in human BJ cells expressing SV40 early region EHLT assessed as phosphorylation of gamma H2AX at 0.25 uM after 24 hrs by immunofluorescence method; type: functional, cell-based
Summary of the method: (§2)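 BJ-EHLT and BJ-hTERT fibroblasts exposed to a range of concentrations for 24 h. Fixed in 2% formaldehyde, permeabilized in 0.25% Triton X-100, immunostained for γ-H2AX and 53BP1. Percentage of positive cells scored. Three independent experiments, SD.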

BJ [7] = assay: Induction of telomere dysfunction induced foci n human BJ cells expressing SV40 early protein EHLT assessed as increase in gamma H2AX/TRF1 co-localization at 1 uM by Deconvolution microscopy; type: functional
Summary of the method: (§3)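 BJ-EHLT cells stained for TRF1 together with γ-H2AX or 53BP1 and imaged by deconvolution microscopy. Cells with four or more γ-H2AX/TRF1 foci scored as TIF positive; percentage of TIF-positive cells and mean TIFs per nucleus recorded. Mean of three experiments, SD.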

BJ [8] = assay: Induction of telomere dysfunction induced foci n human BJ cells expressing SV40 early protein EHLT assessed as increase in gamma H2AX/TRF1 co-localization by Deconvolution microscopy; type: functional, cell-based; summary of the method: as §3
BJ [9] = assay: Delocalization of POT1 protein from […] in human BJ cells expressing SV40 early protein EHLT after 24 hrs by chromatin immunoprecipitation assay; type: functional, cell-based
Summary of the method: (§4)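 BJ-EHLT cells treated 24 or 72 h. Formaldehyde-crosslinked chromatin immunoprecipitated with anti-TRF1, anti-TRF2 or anti-POT1; β-actin antibody as negative control. Precipitates blotted and probed for telomeric repeats (ALU probe as nonspecific). Densitometry gives percentage of precipitated DNA relative to input (10% and 1%). Four independent experiments, SD.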

BJ [10] = assay: Delocalization of TRF1 protein from […] in human BJ cells expressing SV40 early protein EHLT by chromatin immunoprecipitation assay; type: functional, cell-based; summary of the method: as §4
BJ [11] = assay: Delocalization of TRF2 protein from […] in human BJ cells expressing SV40 early protein EHLT by chromatin immunoprecipitation assay; type: functional, cell-based; summary of the method: as §4
BJ [12] = assay: Antiproliferative activity against human BJ cells expressing SV40 early region EHLT at 0.5 uM after 24 hrs by Coulter counter method; type: functional, cell-based; settings: TDE = time-dependent effect, in the assay text read “after 2 to 8 days” for “after 24 hrs”
Summary of the method: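 Cells seeded at 5 ×10^4 per dish; compounds freshly dissolved and added to the medium 24 h after plating, at 0.5 μM or 3 μM (3 μM only for one derivative). Cell number by Coulter counting and viability by trypan blue exclusion daily, day 1 to day 8. Growth inhibition of treated vs untreated cells calculated at days 2, 4, 6 and 8. Representative experiments in quintuplicate, SD shown.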

BJ [13] = assay: Cell cycle arrest in human BJ cells expressing TERT assessed as accumulation at G0/G1 stage at 0.5 uM after 24 hrs by propidium iodide staining based flow cytometry (reference value: 61%); type: ADME
BJ [14] = assay: Cell cycle arrest in human BJ cells expressing TERT assessed as accumulation at S stage at 0.5 uM after 24 hrs by propidium iodide staining based flow cytometry (reference value: 21%); type: ADME
BJ [15] = assay: Cell cycle arrest in human BJ cells expressing TERT assessed as accumulation at G2/M stage at 0.5 uM after 24 hrs by propidium iodide staining based flow cytometry (reference value: 17%); type: ADME
BJ [16] = assay: Cell cycle arrest in human BJ cells expressing TERT assessed as accumulation at G0/G1 stage at 0.5 uM after 48 hrs by propidium iodide staining based flow cytometry (reference value: 80%); type: ADME
BJ [17] = assay: Cell cycle arrest in human BJ cells expressing TERT assessed as accumulation at S stage at 0.5 uM after 48 hrs by propidium iodide staining based flow cytometry (reference value: 12%); type: ADME
BJ [18] = assay: Cell cycle arrest in human BJ cells expressing TERT assessed as accumulation at G2/M stage at 0.5 uM after 48 hrs by propidium iodide staining based flow cytometry (reference value: 6%); type: ADME
BJ [19] = assay: Cell cycle arrest in human BJ cells expressing TERT assessed as accumulation at S stage at 0.5 uM after 72 hrs by propidium iodide staining based flow cytometry (reference value: 10%); type: ADME
BJ [20] = assay: Cell cycle arrest in human BJ cells expressing TERT assessed as accumulation at G0/G1 stage at 0.5 uM after 96 hrs by propidium iodide staining based flow cytometry (reference value: 86%); type: ADME
HT-29 = assay: Cytotoxicity against human HT-29 cells after 4 days by clonogenic assay relative to control; type: functional, cell-based; settings: HT-29, 96 h
Summary of the method: (§5)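 Clonogenic survival: cells seeded at 2 × 10^5 per dish and exposed for 4 days to 0.5-2 μM. Surviving fraction taken as absolute survival of treated over control. Four experiments, each in triplicate; mean with SD.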

M14 = assay: Cytotoxicity against human M14 cells after 4 days by clonogenic assay relative to control; type: functional, cell-based; settings: M14, 96 h; summary of the method: as §5
[21] = target: Telomerase reverse transcriptase (Homo sapiens, UniProt O14746); assay: Inhibition of human Telomerase activity in cell free system by TRAP assay
Summary of the method: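 Cell-free TRAP: protein extract incubated with compound at 1 to 50 μM so telomerase elongates the substrate oligonucleotide. Before PCR, phenol/chloroform/isoamyl-alcohol (50:49:1) extraction removes the ligand and DNA is precipitated overnight at -20 °C. Amplification uses a 36 bp ITAS; products are resolved on 12% PAGE and stained with SYBR Green. Signals are corrected by the no-extract control and normalized to untreated, giving dose-response IC50. Mean of three experiments.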

BJ [22] = assay: Induction of DNA damage response in human BJ cells expressing human TERT assessed as phosphorylation of gamma H2AX at 1 uM after 24 hrs by immunofluorescence; type: functional, cell-based; summary of the method: as §2
BJ [23] = assay: Induction of telomere dysfunction induced foci n human BJ cells expressing SV40 early protein EHLT assessed as increase in 53BP1/TRF1 co-localization by Deconvolution microscopy; type: functional, cell-based; summary of the method: as §3
BJ [24] = assay: Induction of DNA damage n human BJ cells expressing SV40 early protein EHLT assessed as increase in gamma-H2Ax phosphorylation at 0.5 uM; type: functional; summary of the method: as §2

Sequence of Telomerase reverse transcriptase (O14746 whole entry): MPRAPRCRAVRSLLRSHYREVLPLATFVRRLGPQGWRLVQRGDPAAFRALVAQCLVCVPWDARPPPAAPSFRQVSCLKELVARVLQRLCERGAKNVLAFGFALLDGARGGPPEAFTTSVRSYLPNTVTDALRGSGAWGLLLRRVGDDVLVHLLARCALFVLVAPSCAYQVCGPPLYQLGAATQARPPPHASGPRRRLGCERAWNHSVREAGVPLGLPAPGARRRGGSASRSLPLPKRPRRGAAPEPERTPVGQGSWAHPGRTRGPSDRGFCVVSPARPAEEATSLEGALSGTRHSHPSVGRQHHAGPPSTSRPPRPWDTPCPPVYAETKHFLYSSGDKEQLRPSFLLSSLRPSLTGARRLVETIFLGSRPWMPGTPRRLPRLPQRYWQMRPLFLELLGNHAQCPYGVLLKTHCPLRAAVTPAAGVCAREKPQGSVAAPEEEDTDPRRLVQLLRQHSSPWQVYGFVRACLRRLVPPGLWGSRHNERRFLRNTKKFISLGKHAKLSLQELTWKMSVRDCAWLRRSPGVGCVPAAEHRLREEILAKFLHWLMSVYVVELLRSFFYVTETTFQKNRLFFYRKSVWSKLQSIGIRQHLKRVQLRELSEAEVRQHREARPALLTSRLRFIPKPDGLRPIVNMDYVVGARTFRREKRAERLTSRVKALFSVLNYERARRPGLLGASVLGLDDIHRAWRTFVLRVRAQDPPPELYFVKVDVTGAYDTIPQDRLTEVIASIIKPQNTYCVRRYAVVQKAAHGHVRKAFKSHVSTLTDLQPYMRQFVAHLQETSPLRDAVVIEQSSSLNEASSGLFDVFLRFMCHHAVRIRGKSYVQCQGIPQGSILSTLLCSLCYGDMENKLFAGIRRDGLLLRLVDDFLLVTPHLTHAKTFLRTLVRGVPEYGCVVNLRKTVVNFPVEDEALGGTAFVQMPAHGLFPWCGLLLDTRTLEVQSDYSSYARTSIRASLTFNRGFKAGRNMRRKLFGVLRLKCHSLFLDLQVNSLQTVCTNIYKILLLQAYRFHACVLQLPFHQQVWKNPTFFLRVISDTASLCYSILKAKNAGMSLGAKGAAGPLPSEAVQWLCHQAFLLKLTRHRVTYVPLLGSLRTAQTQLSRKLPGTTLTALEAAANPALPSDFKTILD

`O=C1c2ccc3c4ccc5c6c(cc(N7CCCCC7)c(c7ccc(c2c37)C(=O)N1CCOCCN1CCCCC1)c64)C(=O)N(CCOCCN1CCCCC1)C5=O` showed a log Ks (Nucleic Acid [1]) of 5, a log Ks (Nucleic Acid [2]) of 4.2 and a ΔTm (Nucleic Acid [3]) of 23 °C. The ΔTm (Nucleic Acid [4]) was -0.2 °C, the Activity (Nucleic Acid [5]) was 39% and the Activity (BJ [6]) was “Active”. For the same molecule, the Activity (BJ [7]) was 50%, the Activity (BJ [8]) was “Active” and the Activity (BJ [9]) was “Active”. For the same molecule, the Activity (BJ [10]) was “inactive”, the Activity (BJ [11]) was “inactive” and the Activity (BJ [12]) was “tde”. It also gave an Activity (BJ [13]) of 62.8%, an Activity (BJ [14]) of 21.1% and an Activity (BJ [15]) of 16.1%. For the same molecule, the Activity (BJ [16]) was 78.4%, the Activity (BJ [17]) was 14% and the Activity (BJ [18]) was 7.6%. For the same molecule, the Activity (BJ [19]) was 7.6%, the Activity (BJ [20]) was 96.3% and the IC50 (HT-29) was 1100 nM. The IC50 (M14) was 800 nM, the IC50 [21] was 10000 nM and the Activity (BJ [22]) was “inactive”. For the same molecule, the Activity (BJ [23]) was “Active” and the Activity (BJ [24]) was 50%.
